{
  "source": "ChEMBL document CHEMBL4825692",
  "about": "“Benzofuranyl-2-imidazoles as imidazoline I2 receptor ligands for Alzheimer's disease” (Eur J Med Chem, 2021)",
  "key": {"[1]": {"test": "Acute toxicity in albino mouse assessed as effect on body weight at 100 mg/kg, ip", "assay_type": "organism-based", "settings": "in vivo"}, "CAPAN-1": {"system": "CAPAN-1", "test": "Cytotoxicity against human CAPAN-1 cells at 100 uM by real time IncuCyte proliferation assay", "assay_type": "cell-based", "settings": "capan-1, 100 µM", "in_short": "(§1)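 Adherent lines (LN-229, Capan-1, HCT-116, NCI-H460) seeded at 500–1500 cells/well and treated after overnight attachment. Suspension lines (HL-60, K-562, Z-138, DND-41) seeded at 2500–5500 cells/well directly with compound. Highest concentration 100 μM; proliferation tracked by real-time IncuCyte imaging over 72 h at 37 °C.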"}, "[2]": {"test": "Displacement of [3H]clonidine from imidazoline I1 receptor low affinity site in rat hypothalamic membranes measured after 30 mins by liquid scintillation counting spectrometry", "assay_type": "cell membranes, Hypothalamus, Membrane"}, "Homo sapiens [3]": {"species": "Homo sapiens", "test": "Displacement of [3H]2-BFI from imidazoline I2 receptor in post-mortem human brain frontal cortex membrane assessed as occupancy at high affinity site measured after 45 mins by liquid scintillation counting spectrometry"}, "Mus musculus [4]": {"species": "Mus musculus", "test": "Displacement of [3H]2-BFI from imidazoline I2 receptor in Swiss mouse brain cerebral cortex membrane assessed as occupancy at high affinity site measured after 45 mins by liquid scintillation counting spectrometry"}, "K562": {"system": "K562", "test": "Cytotoxicity against human K562 cells at 100 uM by real time IncuCyte proliferation assay", "assay_type": "cell-based", "settings": "k562, 100 µM", "in_short": "as §1"}, "Mus musculus [5]": {"system": "Mus musculus", "test": "Antialzheimer activity in 5xFAD transgenic Alzheimer disease mouse model assessed as decrease in aldehyde dehydrogenase 2 expression at 1 mg/kg/day by Western blot analysis"}, "[6]": {"test": "Hypothermic effect in CD-1 mouse assessed as reduction in body temperature at 50 mg/kg, ip measured up to 3 hrs by rectal thermometric method", "assay_type": "ADME, organism-based", "settings": "in vivo", "in_short": "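Adult male and female CD-1 mice (n = 5 per group) given single i.p. doses (1, 5, 10, 20, 30, 50 mg/kg) or saline vehicle 2 ml/kg. Rectal temperature read with a digital probe before dosing and 1, 2 and 3 h after; change from basal value analysed by repeated measures ANOVA with Sidak's test.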"}, "[7]": {"test": "Displacement of [3H]idazoxan from imidazoline I2 receptor high affinity site in rat brain cerebral cortex membrane measured after 30 mins by liquid scintillation counting spectrometry"}, "LN-229": {"system": "LN-229", "test": "Cytotoxicity against human LN-229 cells at 100 uM by real time IncuCyte proliferation assay", "assay_type": "cell-based", "settings": "ln-229, 100 µM", "in_short": "as §1"}, "Cytochrome P450 2C9": {"target": "Cytochrome P450 2C9 (Homo sapiens, UniProt P11712)", "sequence (P11712 whole entry)": "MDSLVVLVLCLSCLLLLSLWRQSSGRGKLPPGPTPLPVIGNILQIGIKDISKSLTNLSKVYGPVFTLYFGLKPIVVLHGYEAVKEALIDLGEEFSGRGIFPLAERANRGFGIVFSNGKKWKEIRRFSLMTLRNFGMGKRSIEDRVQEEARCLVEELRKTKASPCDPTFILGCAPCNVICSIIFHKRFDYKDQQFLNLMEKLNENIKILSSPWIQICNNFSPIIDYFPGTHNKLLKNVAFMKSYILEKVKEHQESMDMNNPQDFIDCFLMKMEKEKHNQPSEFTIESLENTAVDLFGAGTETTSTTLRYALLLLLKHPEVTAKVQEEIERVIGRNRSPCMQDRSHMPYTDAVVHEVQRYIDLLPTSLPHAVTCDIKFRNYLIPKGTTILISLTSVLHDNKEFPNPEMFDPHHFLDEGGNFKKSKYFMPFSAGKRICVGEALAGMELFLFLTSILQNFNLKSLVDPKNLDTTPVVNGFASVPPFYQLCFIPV", "test": "Inhibition of CYP2C9 (unknown origin) at 10 uM", "assay_type": "ADME", "in_short": "(§2)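 Recombinant human CYP1A2, CYP2C9, CYP2C19, CYP2D6 and CYP3A4 (7-BFC or DBF as probe) were tested with probe substances and fluorescent detection, with test compound at 10 μM.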"}, "Cytochrome P450 2C19": {"target": "Cytochrome P450 2C19 (Homo sapiens, UniProt P33261)", "sequence (P33261 whole entry)": "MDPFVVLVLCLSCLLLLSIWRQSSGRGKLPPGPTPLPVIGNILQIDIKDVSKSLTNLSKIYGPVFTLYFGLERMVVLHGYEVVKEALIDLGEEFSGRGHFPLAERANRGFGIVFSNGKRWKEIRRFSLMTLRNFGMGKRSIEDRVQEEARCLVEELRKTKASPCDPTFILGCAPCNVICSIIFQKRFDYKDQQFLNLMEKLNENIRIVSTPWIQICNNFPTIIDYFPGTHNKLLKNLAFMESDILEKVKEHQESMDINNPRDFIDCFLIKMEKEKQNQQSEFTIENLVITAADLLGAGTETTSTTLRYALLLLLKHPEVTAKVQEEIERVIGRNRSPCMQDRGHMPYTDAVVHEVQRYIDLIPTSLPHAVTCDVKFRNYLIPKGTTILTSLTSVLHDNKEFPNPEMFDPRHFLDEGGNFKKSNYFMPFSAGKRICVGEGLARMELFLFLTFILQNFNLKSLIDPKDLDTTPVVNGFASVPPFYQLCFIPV", "test": "Inhibition of CYP2C19 (unknown origin) at 10 uM", "assay_type": "ADME", "in_short": "as §2"}, "Mus musculus [8]": {"system": "Mus musculus", "test": "Antialzheimer activity in 5xFAD transgenic Alzheimer disease mouse model assessed as increase in GPX1 expression at 1 mg/kg/day by Western blot analysis"}, "[9]": {"test": "Stability in human plasma assessed as compound remaining after1 hrs", "assay_type": "ADME, cell-free", "settings": "read-out: Stabilty", "in_short": "(§3)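 Pooled human plasma from healthy donors, sampled at 0, 1, 2 and 6 h, reported as percentage of parent remaining.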"}, "HL-60": {"system": "HL-60", "test": "Cytotoxicity against human HL-60 cells at 100 uM by real time IncuCyte proliferation assay", "assay_type": "cell-based", "settings": "hl-60, 100 µM", "in_short": "as §1"}, "[10]": {"test": "Cytotoxicity against human DND41 cells at 100 uM by real time IncuCyte proliferation assay", "assay_type": "cell-based", "settings": "dnd41, 100 µM", "in_short": "as §1"}, "[11]": {"test": "Displacement of [3H]clonidine from imidazoline I1 receptor low affinity site in human hypothalamic membranes measured after 30 mins by liquid scintillation counting spectrometry", "assay_type": "cell membranes, Hypothalamus, Membrane"}, "[12]": {"test": "Plasma protein binding in human assessed as unbound fraction", "assay_type": "ADME, cell-free"}, "[13]": {"test": "Stability in human plasma assessed as compound remaining after 6 hrs", "assay_type": "ADME, cell-free", "settings": "read-out: Stabilty", "in_short": "as §3"}, "[14]": {"test": "Displacement of [3H]2-BFI from imidazoline I2 receptor high affinity site in post-mortem human brain frontal cortex membrane two site model measured after 45 mins by liquid scintillation counting spectrometry"}, "[15]": {"test": "Displacement of [3H]2-BFI from imidazoline I2 receptor high affinity site in Swiss mouse brain cerebral cortex membrane measured after 45 mins by liquid scintillation counting spectrometry"}, "[16]": {"test": "Terminal half life in CD-1 mouse at 10 mg/kg, po measured after 24 hrs by HPLC/UV-VS analysis", "assay_type": "ADME, organism-based", "settings": "in vivo, read-out: beta t1/2 (converted)", "in_short": "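Male CD1 mice (40–50 g, n = 3–4 per group) received a single 10 mg/kg dose. Plasma was taken at 15, 30, 45 and 60 min and 2, 3, 4, 5, 8 and 24 h. Drug was measured by HPLC-UV at 290 nm against a calibration of 0,025-5 μg/mL. Non-compartmental analysis used the mean curve: t1/2β = ln2/β from least-squares terminal slope; Tmax read directly.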"}, "[17]": {"test": "AUC (0 to t) in CD-1 mouse at 10 mg/kg, po measured after 24 hrs by HPLC/UV-VS analysis", "assay_type": "ADME, organism-based", "parameters": "route oral, time 24 hrs, dose 10 mg/kg", "settings": "in vivo", "in_short": "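Male CD1 mice; plasma concentration of drug at 15 min to 24 h after a single oral 10 mg/kg dose, measured by HPLC with UV at 290 nm (calibration 0,025-5 μg/mL, peak area ratio). Non-compartmental analysis of mean concentration–time curves: AUC by trapezoidal rule, Cmax read directly from the mean curve.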"}, "[18]": {"test": "Solubility of the compound in 1% DMSO solution", "assay_type": "physicochemical"}, "Homo sapiens [19]": {"species": "Homo sapiens", "test": "Selectivity index, ratio of pKi for displacement of [3H]2-BFI from imidazoline I2 receptor in post-mortem human brain frontal cortex membrane to pKi for displacement of [3H]-RX821002 from adrenergic alpha 2 receptor in post-mortem human brain frontal cortex membrane", "assay_type": "cell membranes"}, "[20]": {"test": "Displacement of [3H]2-BFI from imidazoline I2 receptor low affinity site in post-mortem human brain frontal cortex membrane two site model measured after 45 mins by liquid scintillation counting spectrometry"}, "hERG (KCNH2)": {"target": "hERG (KCNH2) (Homo sapiens, UniProt Q12809)", "sequence (Q12809 whole entry)": "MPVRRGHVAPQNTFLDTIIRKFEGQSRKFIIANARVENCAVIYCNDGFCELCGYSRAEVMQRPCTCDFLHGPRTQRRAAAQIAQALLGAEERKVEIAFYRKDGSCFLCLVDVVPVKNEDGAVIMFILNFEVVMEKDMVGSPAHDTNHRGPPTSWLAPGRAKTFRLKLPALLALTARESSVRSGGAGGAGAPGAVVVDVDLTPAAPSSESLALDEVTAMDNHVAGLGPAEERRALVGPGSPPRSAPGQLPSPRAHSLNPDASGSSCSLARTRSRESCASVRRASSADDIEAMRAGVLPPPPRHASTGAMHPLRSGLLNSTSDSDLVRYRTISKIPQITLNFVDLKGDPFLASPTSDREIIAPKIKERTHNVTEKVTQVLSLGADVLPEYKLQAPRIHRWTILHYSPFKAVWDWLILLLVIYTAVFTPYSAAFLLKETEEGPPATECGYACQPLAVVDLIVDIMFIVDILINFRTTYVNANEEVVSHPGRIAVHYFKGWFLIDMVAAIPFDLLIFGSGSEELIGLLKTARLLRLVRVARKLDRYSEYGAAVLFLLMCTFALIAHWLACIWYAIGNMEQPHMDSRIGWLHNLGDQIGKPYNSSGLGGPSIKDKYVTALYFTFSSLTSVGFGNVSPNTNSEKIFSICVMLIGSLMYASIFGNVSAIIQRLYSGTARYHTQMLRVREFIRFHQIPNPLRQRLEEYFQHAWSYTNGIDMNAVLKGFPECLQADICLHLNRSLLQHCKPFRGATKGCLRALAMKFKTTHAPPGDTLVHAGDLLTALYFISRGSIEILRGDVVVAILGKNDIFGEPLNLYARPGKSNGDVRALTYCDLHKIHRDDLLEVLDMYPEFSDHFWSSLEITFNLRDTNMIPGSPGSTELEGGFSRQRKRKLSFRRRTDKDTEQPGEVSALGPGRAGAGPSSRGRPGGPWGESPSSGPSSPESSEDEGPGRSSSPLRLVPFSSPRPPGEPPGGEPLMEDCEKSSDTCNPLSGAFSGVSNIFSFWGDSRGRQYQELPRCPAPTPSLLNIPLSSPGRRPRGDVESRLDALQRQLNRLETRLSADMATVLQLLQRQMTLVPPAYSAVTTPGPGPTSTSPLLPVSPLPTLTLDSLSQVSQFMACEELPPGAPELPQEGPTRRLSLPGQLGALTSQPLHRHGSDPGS", "test": "Inhibition of human ERG at 10 uM"}, "Cytochrome P450 3A4": {"target": "Cytochrome P450 3A4 (Homo sapiens, UniProt P08684)", "sequence (P08684 whole entry)": "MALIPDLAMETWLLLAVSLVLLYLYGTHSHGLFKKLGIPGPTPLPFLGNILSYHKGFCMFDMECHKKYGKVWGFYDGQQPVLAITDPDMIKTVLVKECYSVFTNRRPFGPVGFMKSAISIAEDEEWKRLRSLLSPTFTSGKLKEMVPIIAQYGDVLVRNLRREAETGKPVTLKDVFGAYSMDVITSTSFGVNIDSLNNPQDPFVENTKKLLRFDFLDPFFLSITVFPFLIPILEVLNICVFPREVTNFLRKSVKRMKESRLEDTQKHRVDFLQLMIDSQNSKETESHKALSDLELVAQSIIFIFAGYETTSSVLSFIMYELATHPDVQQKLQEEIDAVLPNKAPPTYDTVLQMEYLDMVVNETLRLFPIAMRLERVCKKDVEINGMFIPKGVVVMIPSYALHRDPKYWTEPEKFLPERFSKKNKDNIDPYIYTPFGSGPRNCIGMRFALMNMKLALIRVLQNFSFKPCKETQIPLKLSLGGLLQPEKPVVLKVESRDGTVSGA", "test": "Inhibition of CYP3A4 (unknown origin) using as DBF as substrate at 10 uM", "assay_type": "ADME", "in_short": "as §2"}, "[21]": {"test": "Stability in mouse plasma assessed as compound remaining after 6 hrs", "assay_type": "ADME, cell-free", "settings": "read-out: Stabilty"}, "[22]": {"test": "Microsomal stability in mouse liver microsomes assessed as parent compound remaining after 60 mins", "assay_type": "ADME, Microsome", "settings": "read-out: Stabilty", "in_short": "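Human and mouse microsomes, incubation for 60 min, with percentage of parent compound remaining reported.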"}, "[23]": {"test": "Displacement of [3H]2-BFI from imidazoline I2 receptor low affinity site in Swiss mouse brain cerebral cortex membrane measured after 45 mins by liquid scintillation counting spectrometry"}, "[24]": {"test": "Stability in human plasma assessed as compound remaining after 2 hrs", "assay_type": "ADME, cell-free", "settings": "read-out: Stabilty", "in_short": "as §3"}},
  "note": "Calls of active or inactive are those of the source. The rule behind the calls is not given here.",
  "data": [
    {"smiles": "Cl.c1ccc2oc(-c3ncc[nH]3)cc2c1", "values": [
      {"measurement": "Activity", "setting": "[1]", "value": "Non-Toxic"},
      {"measurement": "Activity", "setting": "CAPAN-1", "value": "Non-Toxic"},
      {"measurement": "Ki", "setting": "[2]", "value": 115, "unit": "µM"},
      {"measurement": "Activity", "setting": "Homo sapiens [3]", "value": 34, "unit": "%"},
      {"measurement": "Activity", "setting": "Mus musculus [4]", "value": 41, "unit": "%"},
      {"measurement": "Activity", "setting": "K562", "value": "Non-Toxic"},
      {"measurement": "Activity", "setting": "Mus musculus [5]", "value": "Active"},
      {"measurement": "Activity", "setting": "[6]", "value": "Toxic"},
      {"measurement": "pKi", "setting": "[7]", "value": 6.45},
      {"measurement": "Activity", "setting": "LN-229", "value": "Non-Toxic"},
      {"measurement": "inhibition (INH)", "setting": "Cytochrome P450 2C9", "value": "Not Active"},
      {"measurement": "inhibition (INH)", "setting": "Cytochrome P450 2C19", "value": "Not Active"},
      {"measurement": "Activity", "setting": "Mus musculus [8]", "value": "Active"},
      {"measurement": "remaining at 1 h", "setting": "[9]", "value": 83, "unit": "%"},
      {"measurement": "Activity", "setting": "HL-60", "value": "Non-Toxic"},
      {"measurement": "Activity", "setting": "[10]", "value": "Non-Toxic"},
      {"measurement": "Ki", "setting": "[11]", "value": 250, "unit": "µM"},
      {"measurement": "fraction unbound", "setting": "[12]", "value": 0.071},
      {"measurement": "remaining at 6 h", "setting": "[13]", "value": 57, "unit": "%"},
      {"measurement": "pKi", "setting": "[14]", "value": 8.17},
      {"measurement": "pKi", "setting": "[15]", "value": 9.92},
      {"measurement": "half-life", "setting": "[16]", "value": 6.7, "unit": "h"},
      {"measurement": "AUC(0-t) at 24 h", "setting": "[17]", "value": 2700, "unit": "ng·h/mL"},
      {"measurement": "solubility", "setting": "[18]", "value": 52.5, "unit": "µM"},
      {"measurement": "Selectivity Index", "setting": "Homo sapiens [19]", "value": 3090},
      {"measurement": "pKi", "setting": "[20]", "value": 6.02},
      {"measurement": "inhibition at 10 µM", "setting": "hERG (KCNH2)", "value": 4, "unit": "%"},
      {"measurement": "inhibition (INH)", "setting": "Cytochrome P450 3A4", "value": "Not Active"},
      {"measurement": "remaining at 6 h", "setting": "[21]", "value": 100, "unit": "%"},
      {"measurement": "remaining at 1 h", "setting": "[22]", "value": 36, "unit": "%"},
      {"measurement": "pKi", "setting": "[23]", "value": 6},
      {"measurement": "remaining at 2 h", "setting": "[24]", "value": 77, "unit": "%"}
    ]}
  ]
}
